# Assay results taken from paper PMC12569033 (Nature Communications, 2025).
# Entries after “also recorded” stand apart in the source; their conditions may differ.
# Experiments:
# dmIR wild-type (WT) = assay: Cell-based dmIR activation; set-up: species or system Drosophila melanogaster; settings: 10 min; for dmIR autophosphorylation, in words / Efficacy (signal in amplitude) relative to DILP5: dose response Fig. 1a; for Efficacy (signal in amplitude) relative to DILP5: of the efficacy/maximum of DILP5; for dmIR WT autophosphorylation on stimulation, in words: 100 nM, Fig. 2f, g
# [1] = target: near-full-length dmIR (residues 1–50, 151–1675, D1519N) (Drosophila melanogaster) (UniProt P09208); assay: cryo-EM structure
# dmIR Q1040A = assay: dmIR autophosphorylation assay, Q1040A mutant; type: cell-based, Drosophila melanogaster; settings: 100 nM ligand, 10 min
# Method in brief: (§1)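 Site-directed dmIR point mutants (C-terminal MYC tag) were transfected into 293FT cells alongside WT. After 1 day, cells were serum-starved 16–18 h, then treated 10 min with 100 nM DILP2 or DILP5. Lysates were blotted with anti-pY1150/1151 and anti-Myc. pY-dmIR was normalized to total dmIR and expressed relative to WT with the same ligand. Data are mean ± sem of ≥3 independent experiments, analysed by two-way ANOVA with Dunnett test versus WT.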
# dmIR F1044A = assay: dmIR autophosphorylation assay, F1044A mutant; type: cell-based, Drosophila melanogaster; settings: 100 nM ligand, 10 min
# Method in brief: as §1
# dmIR R848A = assay: dmIR autophosphorylation assay, R848A mutant; type: cell-based, Drosophila melanogaster; settings: 100 nM ligand, 10 min
# Method in brief: as §1
# dmIR R657A = assay: dmIR autophosphorylation assay, R657A mutant; type: cell-based, Drosophila melanogaster; settings: 100 nM DILP5, 10 min
# Method in brief: (§2)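 Full-length wDah dmIR with a C-terminal MYC tag, mutated by site-directed mutagenesis, was transiently transfected into 293FT cells. After 1 day, cells were serum-starved for 16–18 h, then exposed to 100 nM synthetic DILP for 10 min. Lysates were immunoblotted for pY1548/1549 and Myc, and pY signal was normalized to total dmIR relative to WT receiving the same treatment. Independent experiments were analysed by two-way ANOVA with Dunnett's test, mean ± sem.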
# dmIR Δ602–609 = assay: dmIR autophosphorylation assay, Δ602–609 mutant; type: cell-based, Drosophila melanogaster; settings: Δ602–609, 100 nM DILP5, 10 min
# Method in brief: as §2
# dmIR V889R = assay: dmIR autophosphorylation assay, V889R mutant; type: cell-based, Drosophila melanogaster; settings: 100 nM DILP5, 10 min
# Method in brief: as §2
# dmIR S820R = assay: dmIR autophosphorylation assay, S820R mutant; type: cell-based, Drosophila melanogaster; settings: 100 nM DILP5, 10 min
# Method in brief: as §2
# dmIR D1251R = assay: dmIR autophosphorylation assay, D1251R mutant; type: cell-based, Drosophila melanogaster; settings: 100 nM ligand, 10 min
# Method in brief: as §2
# dmIR K1256A = assay: dmIR autophosphorylation assay, K1256A mutant; type: cell-based, Drosophila melanogaster; settings: 100 nM ligand, 10 min
# Method in brief: as §2
# Drosophila S2 cells = settings: single peptide applied to cultured Drosophila S2 cells; cited from earlier work
# [2] = test system: glycogen phosphorylase; sterile 20-like kinase; tramtrack; settings: cited from earlier work
Molecule,"dmIR autophosphorylation, in words (Fig. 5f, g) (dmIR wild-type (WT); 1000 nM DILP1, 100 nM DILP5 or combination)","dmIR autophosphorylation, in words (dmIR wild-type (WT); 293FT)",Efficacy (signal in amplitude) relative to DILP5 (dmIR wild-type (WT); 293FT),stoichiometry N (DILP5 molecules per dmIR dimer) [1],"dmIR WT autophosphorylation on stimulation, in words (dmIR wild-type (WT); 293FT)",Concentration at which saturation of dmIR autophosphorylation is observed (dmIR wild-type (WT); 293FT) [nM],"Effect of receptor mutation on ligand-induced activation, in words (dmIR Q1040A)","Effect of receptor mutation on ligand-induced activation, in words (dmIR F1044A)","Effect of receptor mutation on ligand-induced activation, in words (dmIR R848A)","Effect of receptor mutation on ligand-induced activation, in words (dmIR R657A)","Effect of receptor mutation on ligand-induced activation, in words (dmIR Δ602–609)","Effect of receptor mutation on ligand-induced activation, in words (dmIR V889R)","Effect of receptor mutation on ligand-induced activation, in words (dmIR S820R)","Effect of receptor mutation on ligand-induced activation, in words (dmIR D1251R)","Effect of receptor mutation on ligand-induced activation, in words (dmIR K1256A)","Phosphorylation of Akt (pAkt), in words (Drosophila S2 cells)","Protein phosphorylation changes, in words [2]"
Drosophila insulin-like peptide 1 [DILP1],lower levels of dmIR autophosphorylation compared to DILP5,lowest level of dmIR autophosphorylation; also recorded: lowest efficacy in activating dmIR,about 50%,–,–,–,–,–,–,–,–,–,–,–,–,–,–
Drosophila insulin-like peptide 5 (DILP5) (ligand),–,–,–,3,–,–,–,–,–,–,–,–,–,–,–,–,–
"Drosophila insulin-like peptide 5 (peptide, UniProt Q7KUD5 23-108, looked up) Insulin-like peptide 5: ANSLRACGPALMDMLRVACPNGFNSMFAKRGTLGLFDYEDHLADLDSSESHHMNSLSSIRRDFRGVVDSCCRKSCSFSTLRAYCDS",–,increased dmIR autophosphorylation in a dose-dependent manner; also recorded: higher levels of dmIR autophosphorylation,–,–,significantly increased autophosphorylation of dmIR WT,300,reduced receptor autophosphorylation,reduced receptor autophosphorylation,reduced receptor autophosphorylation,impaired DILP5-induced activation of dmIR,impaired DILP5-induced activation of dmIR,modest but statistically significant reduction in dmIR phosphorylation,modest but statistically significant reduction in dmIR phosphorylation,defects in DILP5- or DILP2-dependent dmIR activation,defects in DILP5- or DILP2-dependent dmIR activation,robust and sustained phosphorylation of Akt (pAkt),increases the phosphorylation of sterile 20-like kinase and tramtrack
"Drosophila insulin-like peptide 2 (peptide, UniProt Q9VT51 27-137, looked up) Insulin-like peptide 2: TLCSEKLNEVLSMVCEEYNPVIPHKRAMPGADSDLDALNPLQFVQEFEEEDNSISEPLRSALFPGSYLGGVLNSLAEVRRRTRQRQGIVERCCKKSCDMKALREYCSVVRN",–,less effective than DILP5,approximately 75%,–,significantly increased autophosphorylation of dmIR WT,–,reduced receptor autophosphorylation,reduced receptor autophosphorylation,reduced receptor autophosphorylation,–,–,–,–,defects in DILP5- or DILP2-dependent dmIR activation,defects in DILP5- or DILP2-dependent dmIR activation,only stimulates an early spike of pAkt,represses the phosphorylation of glycogen phosphorylase
